Measured values: ChEMBL document CHEMBL1122932, “Metabolism of phencyclidine. The role of the carbinolamine intermediate in the formation of lactam and amino acid metabolites of nitrogen heterocycles” (J Med Chem, 1985)

Assays:
Assay type in all cases: ADME
Mus musculus [1] = species: Mus musculus; assay: In vitro level of metabolite in mice liver microsomes at 0 hours; ND is Not Detected (< 8 ug/vessel)
How it was run: (§1)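 Time-zero control: the reaction was stopped right after phencyclidine was added to the mouse (male ICR) liver 12500g supernatant plus NADP-regenerating cofactor mix. Metabolites were quantified by GLC or HPLC with internal standards (N-benzylphenylalanine or ketamine), using calibration curves from spiked microsomal mixtures.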

Mus musculus [2] = species: Mus musculus; assay: In vitro level of metabolite in mice liver microsomes at 1 hour
How it was run: (§2)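 12500g liver supernatant from 10 male ICR mice (homogenized in ice-cold pH 7.4 Tris with 0.15 M KCl; stored -70 °C, used within 15 h). Incubated with phencyclidine and NADP/glucose 6-phosphate/nicotinamide/MgSO4 cofactor at 37 °C, 120 osc/min, 100% O2. Metabolites measured by GLC (N-benzylphenylalanine internal standard, nitrogen detector) or HPLC (ketamine internal standard), calibrated by spiking microsomal blanks.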

Mus musculus [3] = species: Mus musculus; assay: In vitro level of metabolite in mice liver microsomes at 2 hours; how it was run: as §2
Mus musculus [4] = species: Mus musculus; assay: In vitro level of metabolite in mice liver microsomes at 3 hours (heat inactivated control); ND is Not Detected (< 8 ug/ vessel)
How it was run: (§3)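 Control in which mouse (male ICR) liver 12500g supernatant was heat-inactivated before phencyclidine and cofactors were added. It was then incubated at 37 °C under 100% O2 with shaking alongside the test samples. Metabolites were quantified by GLC or HPLC against internal standards (N-benzylphenylalanine or ketamine), calibrated by spiking.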

Mus musculus [5] = species: Mus musculus; assay: In vitro level of metabolite in mice liver microsomes at 3 hours; how it was run: as §2
Mus musculus [6] = species: Mus musculus; assay: In vitro level of metabolite in mice liver microsomes at 0 hours; ND is […] (< 2 ug/vessel); how it was run: as §1
Mus musculus [7] = species: Mus musculus; assay: In vitro level of metabolite in mice liver microsomes at 3 hours (heat inactivated control); ND is Not Detected (< 2 ug/vessel); how it was run: as §3
Mus musculus [8] = species: Mus musculus; assay: In vitro level of metabolite in mice liver microsomes at 1 hour; ND is Not Detected (< 8 ug/vessel); how it was run: as §2
Mus musculus [9] = species: Mus musculus; assay: In vitro level of metabolite in mice liver microsomes at 2 hours; ND is Not Detected (< 8 ug/vessel); how it was run: as §2
Mus musculus [10] = species: Mus musculus; assay: In vitro level of metabolite in mice liver microsomes at 3 hours (heat inactivated control); ND is Not Detected (< 8 ug/vessel); how it was run: as §3
Mus musculus [11] = species: Mus musculus; assay: In vitro level of metabolite in mice liver microsomes at 3 hours; ND is Not Detected (< 8 ug/vessel); how it was run: as §2

Row | SMILES | Metabolite levels (Mus musculus [1]) | Metabolite levels (Mus musculus [2]) [µg] | Metabolite levels (Mus musculus [3]) [µg] | Metabolite levels (Mus musculus [4]) | Metabolite levels (Mus musculus [5]) [µg] | Metabolite levels (Mus musculus [6]) | Metabolite levels (Mus musculus [7]) | Metabolite levels (Mus musculus [8]) | Metabolite levels (Mus musculus [9]) | Metabolite levels (Mus musculus [10]) | Metabolite levels (Mus musculus [11])
1 | Cl.O=C(O)CCCCNC1(c2ccccc2)CCCCC1 | Not detected | 110 | 123 | Not detected | 135 |  |  |  |  |  | 
2 | OCCCCCNC1(c2ccccc2)CCCCC1 |  | 2.8 | 2.4 |  | 1.4 | Not detected | Not detected |  |  |  | 
3 | O=C1CCCCN1C1(c2ccccc2)CCCCC1 | Not detected |  |  |  |  |  |  | Not detected | Not detected | Not detected | Not detected
4 | OC1CCN(C2(c3ccccc3)CCCCC2)CC1 |  | 9.3 | 9.2 |  | 10.3 |  |  |  |  |  | 
